Hits are enriched below; roughly 2.8% of the tested compounds scored in any of these assays.
p-CIP stab down = compounds decreasing mouse p/CIP protein stability; F442A p/CIP-EGFP cells, EGFP fluorescence, 16 h; decrease of EGFP signal, % at 10 µM; 290,000 tested, 0.01% active; AID 1984;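 active = EGFP signal decrease of at least 30% at 10 µM or well 3 SD below plate mean, unless failing retest; inactive = the rest, including hits failing retest or dose response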
T cruzi repl = blocks replication of Trypanosoma cruzi; 300,000 tested, 1.4% active; AID 1885; T. cruzi beta-gal in NIH3T3, luminescence, 90 h; inhibition, % (concentration not given with the values);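 active = mean inhibition across valid replicates above about 55%, limit read from the data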;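 also: signal also drops with host cell toxicity which is not excluded here; 0% = plate median of DMSO wells and 100% = zero luminescence signal; higher percent means less beta-gal luminescence so fewer parasites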
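Read-out: Parasite load inhibition, % | Test system: Mouse NIH/3T3 fibroblasts infected with β-gal-expressing T. cruzi Tulahuen C4 | Amount: 5,000 cells/well | Medium: DMEM, 2% fetal bovine serum | Signal: GalScreen β-gal luminescence, detergent lysis, 60 min | Timing: 3 h attach, ≥90 h co-culture | Also added: Tulahuen C4 trypomastigotes, 5000/well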
UBC13 polyUb = blocks human UBC13 polyubiquitin chain formation | P61088 | TR-FRET | inhibition, % at 20 µM | 330,000 tested, 0.47% active; in the data active = inhibition above about 45%, passing the limit was not always enough
AI-2 QS modul = modulators of Vibrio harveyi AI-2 quorum sensing system. Vibrio harveyi JMH597 AI-2 luminescence/OD600 ratio, 9 h; active compounds read low; strain lacks LuxN and CqsS sensors; 0 = neutral-control median. activity change, % at 7.5 µM. 300,000 tested, 0.4% active. AID 2094; in the data active = activity change below about -75%, passing the limit was not always enough;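 also: luminescence divided by OD600 gain over 9 h not by final OD600 alone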
PP1 inh = PP1-alpha (human) inhibition in PP5 counter-screen; P62136; purified PP1alpha, OMFP fluorescence; inhibition, % at 6.7 µM; 320,000 tested, 0.9% active;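 active = inhibition above the mean inhibition of all tested compounds plus 3 SD, computed separately for each screening campaign, cut at about 15% in these data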
Target sequence (P62136 whole entry, looked up): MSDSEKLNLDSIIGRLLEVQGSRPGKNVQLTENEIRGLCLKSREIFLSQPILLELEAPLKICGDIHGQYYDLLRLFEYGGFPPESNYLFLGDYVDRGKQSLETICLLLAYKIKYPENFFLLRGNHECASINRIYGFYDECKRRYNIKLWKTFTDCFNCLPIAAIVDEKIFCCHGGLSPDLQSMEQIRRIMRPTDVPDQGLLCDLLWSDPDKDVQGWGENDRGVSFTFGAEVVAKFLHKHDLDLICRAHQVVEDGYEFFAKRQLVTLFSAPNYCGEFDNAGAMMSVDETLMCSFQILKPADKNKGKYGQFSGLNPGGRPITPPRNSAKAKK
Casp3 UBC13 ctr = inhibits human caspase-3 in UBC13 counter-screen; Recombinant caspase-3, Caspase-Glo 3/7 luminescence, 60 min; 1,400 tested, 4% active; inhibition, % at 20 µM; shares compounds with UBC13 polyUb;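 active = mean inhibition across replicates above about 26%, limit read from the data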;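 also: plate controls were DMSO with caspase-3 for no effect and DMSO wells lacking enzyme for full effect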
UBC13 conf = human UBC13 polyubiquitin inhibition, confirmed; shares compounds with UBC13 polyUb; UBC13 polyubiquitination, TR-FRET, biochemical; inhibition, % at 10 µM; 1,400 tested, 68% active; AID 488859; in the data active = inhibition above about 45%
Numbers without * were called inactive; ? = inconclusive; . = no result shown.

SMILES	p-CIP stab down	T cruzi repl	UBC13 polyUb	AI-2 QS modul	PP1 inh	Casp3 UBC13 ctr	UBC13 conf
C#CCOCCOCCOCCNc1nc(N2CCN(C(=O)CCCCCCCCCCNC(=O)[C@H](CCCCN)n3cc(CCO)nn3)CC2)nc(N2CCN(C(=O)CCCCCCCCCCNC(=O)[C@H](CCCCN)n3cc(CCCC(=O)O)nn3)CC2)n1	.	.	117*	.	0	2	111*
O=C(NC(=S)Nc1ccc(N2CCN(C(=O)c3ccccc3)CC2)cc1)c1cccs1	-27	22	48*	30	4	0	56*
Cc1ccc(S(=O)(=O)CCC(=O)OCc2nnc(-c3ccccc3Br)o2)cc1	.	.	-14	.	0	.	.
C=C(C(=O)Nc1ccccc1)c1ccc(C)cc1	.	-11	10	3	-1	.	.
O=C(CCc1ccccc1)Nc1nnc(-c2ccc3c(c2)OCCO3)o1	0	-3	-6	-8	4	.	.
COc1ccc(C(=O)Nc2ccc(Cl)cc2C(=O)N2CCOCC2)cc1	-31	-3	-8	-1	1	.	.
c1ccc(CNc2ncnc3ccccc23)cc1	-7	-73	0	12	-1	.	.
COC(=O)C1=C(C)N(Cc2ccccc2)C(=NCc2cc(OC)c(OC)c(OC)c2)N[C@H]1c1ccc(Br)cc1	.	.	55*	.	.	-1	48*
CCNc1c(NC(=O)c2ccc3c(c2)OCO3)c(=O)oc2ccccc12	4	-5	-4	20	-3	.	.
Oc1ccccc1-c1nc(NCc2ccco2)c2ccccc2n1	-9	37	13	13	2	.	.
CN(C)CCCNc1cc(C(C)(C)C)nc2c(-c3ccccc3)cnn12	2	56*	66*	11	1	1	34
CCc1cc(C(=O)N2CCCC(C(=O)c3ccc(Oc4ccccc4)cc3)C2)n(C)n1 (stereo unspecified)	5	-16	6	13	8	.	.
Cc1ccc(-c2nnc(N3CCOCC3)c3ccccc23)cc1S(=O)(=O)N(C)C	6	2	-6	16	.	.	.
CNC(=O)c1c(NC(=O)c2cccc(N3C(=O)CCC3=O)c2)sc2c1CCC2	6	1	50*	18	-4	0	11
NC[C@@H]1O[C@H](C23CC4CC(CC(C4)C2)C3)Cc2c1ccc(O)c2O	-2	48	55*	7	1	-1	54*
CC(C)(C)C1=CC(=Nc2ccccc2N)C=C(C(C)(C)C)C1=O	-3	-5	11	-5	-5	.	.
O=C(C[n+]1cc(-c2ccccc2)n2c1CCCCC2)c1ccc(Cl)cc1	4	38	-1	11	-3	.	.
C=C(C)CNC(=S)N=Nc1c(O)[nH]c2ccc([N+](=O)[O-])cc12	-4	34	49*	12	-1	1	47*
CC[C@H](C)[C@@H](NC(=O)O[C@@H]1C(=O)c2cc(OC)ccc2O[C@H]1c1ccc(OC)c(Br)c1)C(=O)OC	-5	.	46*	.	6	2	?
Cc1ccc(C)c(S(=O)(=O)N2CCN(c3nc(CN4CCOCC4)nc4sc(C)c(C)c34)CC2)c1	.	.	18	.	13	.	.
COc1ccc(N(C)S(=O)(=O)c2ccc3c(c2)NC(=O)CC(=O)N3)c(OC)c1	1	-12	-3	7	-2	.	.
Cc1ccc2cc3c(nc2c1)N(c1ccccc1)CC3	0	12	46*	2	-1	0	32
COCc1cc(=O)[nH]c(Nc2nc3ccc(C)cc3o2)n1	4	59*	74*	15	1	27*	89*
C=CCn1c(SCc2ccc(Cl)cc2)nc2cc(C(=O)N3CCC(C(N)=O)CC3)ccc2c1=O	-2	22	57*	13	-1	-1	48*
COc1ccc2c(c1)CC(C(=O)Nc1ccc(Cl)cc1)/C(=N/O)O2 (stereo unspecified)	-8	-7	0	11	.	.	.
NC(=O)c1nsc(C(=O)N(c2ccc(F)cc2)C(C(=O)NCC2CCCO2)c2c[nH]c3ccccc23)c1N (stereo unspecified)	-11	1	63*	19	2	2	64*
Cc1cccc(NS(=O)(=O)c2ccc(C)c(C(=O)NCCCN3CCOCC3)c2)c1	.	.	5	.	.	.	.
COc1ccc(CC(=O)N(C)CC(=O)Nc2ccccc2Cl)cc1S(=O)(=O)N1CCOCC1	.	.	52*	.	-5	3	41
COc1ccc(-c2sc3ccccc3c2C#CCO)cc1	14	-19	17	14	-4	.	.
